# Test results taken from ChEMBL document CHEMBL3576819, “Design, synthesis, biological evaluation and molecular docking studies of phenylpropanoid derivatives as potent anti-hepatitis B virus agents” (Eur J Med Chem, 2015).
# Assays:
# Hepatitis B virus [1] = experiment: Antiviral activity against Hepatitis B virus infected in human HepG2.2.15 cells assessed as inhibition of HBV DNA copies per uL at 150 uM after 6 days by real-time fluorescence quantitative PCR analysis; type: functional; conditions: HepG2 2.2.15, 144 h
# Hepatitis B virus [2] = experiment: Antiviral activity against Hepatitis B virus infected in human HepG2.2.15 cells assessed as inhibition of HBV DNA copies per uL at 75 uM after 6 days by real-time fluorescence quantitative PCR analysis; type: functional; conditions: HepG2 2.2.15, 144 h
# Hepatitis B virus [3] = experiment: Antiviral activity against Hepatitis B virus infected in human HepG2.2.15 cells assessed as inhibition of HBsAg secretion at 37.5 uM after 6 days by ELISA; type: functional; conditions: HepG2 2.2.15, 144 h
# Procedure, shortened: (§1)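 HepG2.2.15 cells (MEM, 10% FBS, 380 µg/ml G418) seeded at 1×10^5 cells/ml, held 24 h at 37 °C, then treated with various drug concentrations; medium with drug renewed every 3 d for up to 9 d. Culture medium sampled on days 3, 6 and 9, stored at -20 °C, and assayed for secreted antigen. Lamivudine as positive control; IC50 = 50% inhibition of secretion; means of at least two experiments.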
# Hepatitis B virus [4] = experiment: Antiviral activity against Hepatitis B virus infected in human HepG2.2.15 cells assessed as cell survival at 300 uM after 9 days (reference value: 100%); type: functional; conditions: HepG2 2.2.15, 216 h
# Procedure, shortened: (§2)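 HepG2.2.15 cells (MEM, 10% FBS, 380 µg/ml G418, 37 °C, 5% CO2) seeded at 1×10^5 cells/ml, cultured 24 h, then exposed to various drug concentrations; drug-containing medium renewed every 3 d. OD read at 450 nm after 9 days; percent cell death calculated; CC50 = concentration killing 50% of cells. Means of at least two experiments.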
# Hepatitis B virus [5] = experiment: Antiviral activity against Hepatitis B virus infected in human HepG2.2.15 cells assessed as inhibition of HBsAg secretion at 75 uM after 9 days by ELISA; type: functional; conditions: HepG2 2.2.15, 216 h; procedure, shortened: as §1
# Hepatitis B virus [6] = experiment: Antiviral activity against Hepatitis B virus infected in human HepG2.2.15 cells assessed as inhibition of HBeAg secretion at 150 uM after 6 days by ELISA; type: functional; conditions: HepG2 2.2.15, 144 h; procedure, shortened: as §1
# Hepatitis B virus [7] = experiment: Antiviral activity against Hepatitis B virus infected in human HepG2.2.15 cells assessed as inhibition of HBeAg secretion at 75 uM after 9 days by ELISA; type: functional; conditions: HepG2 2.2.15, 216 h; procedure, shortened: as §1
# Hepatitis B virus [8] = experiment: Antiviral activity against Hepatitis B virus infected in human HepG2.2.15 cells assessed as inhibition of HBeAg secretion at 37.5 uM after 6 days by ELISA; type: functional; conditions: HepG2 2.2.15, 144 h; procedure, shortened: as §1
# Hepatitis B virus [9] = experiment: Antiviral activity against Hepatitis B virus infected in human HepG2.2.15 cells assessed as inhibition of HBV DNA replication by real-time fluorescence quantitative PCR analysis; type: functional, organism-based; conditions: HepG2 2.2.15
# Hepatitis B virus [10] = experiment: Antiviral activity against Hepatitis B virus infected in human HepG2.2.15 cells assessed as inhibition of HBsAg secretion at 75 uM after 6 days by ELISA; type: functional; conditions: HepG2 2.2.15, 144 h; procedure, shortened: as §1
# Hepatitis B virus [11] = experiment: Antiviral activity against Hepatitis B virus infected in human HepG2.2.15 cells assessed as inhibition of HBV DNA copies per uL at 75 uM after 9 days by real-time fluorescence quantitative PCR analysis; type: functional; conditions: HepG2 2.2.15, 216 h
# Hepatitis B virus [12] = experiment: Antiviral activity against Hepatitis B virus infected in human HepG2.2.15 cells assessed as inhibition of HBsAg secretion at 300 uM after 9 days by ELISA; type: functional; conditions: HepG2 2.2.15, 216 h; procedure, shortened: as §1
# Hepatitis B virus [13] = experiment: Antiviral activity against Hepatitis B virus infected in human HepG2.2.15 cells assessed as inhibition of HBsAg secretion at 300 uM after 3 days by ELISA; type: functional; conditions: HepG2 2.2.15, 72 h; procedure, shortened: as §1
# Hepatitis B virus [14] = experiment: Antiviral activity against Hepatitis B virus infected in human HepG2.2.15 cells assessed as inhibition of HBsAg secretion at 75 uM after 3 days by ELISA; type: functional; conditions: HepG2 2.2.15, 72 h; procedure, shortened: as §1
# Hepatitis B virus [15] = experiment: Antiviral activity against Hepatitis B virus infected in human HepG2.2.15 cells assessed as inhibition of HBeAg secretion at 150 uM after 3 days by ELISA; type: functional; conditions: HepG2 2.2.15, 72 h; procedure, shortened: as §1
# Hepatitis B virus [16] = experiment: Antiviral activity against Hepatitis B virus infected in human HepG2.2.15 cells assessed as inhibition of HBeAg secretion at 300 uM after 9 days by ELISA; type: functional; conditions: HepG2 2.2.15, 216 h; procedure, shortened: as §1
# Hepatitis B virus [17] = experiment: Antiviral activity against Hepatitis B virus infected in human HepG2.2.15 cells assessed as inhibition of HBeAg secretion at 150 uM after 9 days by ELISA; type: functional; conditions: HepG2 2.2.15, 216 h; procedure, shortened: as §1
# Hepatitis B virus [18] = experiment: Antiviral activity against Hepatitis B virus infected in human HepG2.2.15 cells assessed as inhibition of HBeAg secretion by ELISA; type: functional, organism-based; conditions: HepG2 2.2.15; procedure, shortened: as §1
# Hepatitis B virus [19] = experiment: Antiviral activity against Hepatitis B virus infected in human HepG2.2.15 cells assessed as inhibition of HBV DNA copies per uL at 37.5 uM after 6 days by real-time fluorescence quantitative PCR analysis; type: functional; conditions: HepG2 2.2.15, 144 h
# Hepatitis B virus [20] = experiment: Antiviral activity against Hepatitis B virus infected in human HepG2.2.15 cells assessed as inhibition of HBsAg secretion at 300 uM after 6 days by ELISA; type: functional; conditions: HepG2 2.2.15, 144 h; procedure, shortened: as §1
# Hepatitis B virus [21] = experiment: Antiviral activity against Hepatitis B virus infected in human HepG2.2.15 cells assessed as inhibition of HBsAg secretion at 150 uM after 6 days by ELISA; type: functional; conditions: HepG2 2.2.15, 144 h; procedure, shortened: as §1
# Hepatitis B virus [22] = experiment: Antiviral activity against Hepatitis B virus infected in human HepG2.2.15 cells assessed as inhibition of HBeAg secretion at 300 uM after 6 days by ELISA; type: functional; conditions: HepG2 2.2.15, 144 h; procedure, shortened: as §1
# Hepatitis B virus [23] = experiment: Antiviral activity against Hepatitis B virus infected in human HepG2.2.15 cells assessed as inhibition of HBeAg secretion at 75 uM after 3 days by ELISA; type: functional; conditions: HepG2 2.2.15, 72 h; procedure, shortened: as §1
# Hepatitis B virus [24] = experiment: Antiviral activity against Hepatitis B virus infected in human HepG2.2.15 cells assessed as inhibition of HBV DNA copies per uL at 37.5 uM after 3 days by real-time fluorescence quantitative PCR analysis; type: functional; conditions: HepG2 2.2.15, 72 h
# Hepatitis B virus [25] = experiment: Antiviral activity against Hepatitis B virus infected in human HepG2.2.15 cells assessed as cell survival at 37.5 uM after 9 days (reference value: 100%); type: functional; conditions: HepG2 2.2.15, 216 h; procedure, shortened: as §2
# Hepatitis B virus [26] = experiment: Antiviral activity against Hepatitis B virus infected in human HepG2.2.15 cells assessed as cell survival at 150 uM after 9 days (reference value: 100%); type: functional; conditions: HepG2 2.2.15, 216 h; procedure, shortened: as §2
# Hepatitis B virus [27] = experiment: Antiviral activity against Hepatitis B virus infected in human HepG2.2.15 cells assessed as inhibition of HBsAg secretion by ELISA; type: functional, organism-based; conditions: HepG2 2.2.15; procedure, shortened: as §1
# Hepatitis B virus [28] = experiment: Antiviral activity against Hepatitis B virus infected in human HepG2.2.15 cells assessed as inhibition of HBV DNA copies per uL at 150 uM after 3 days by real-time fluorescence quantitative PCR analysis; type: functional; conditions: HepG2 2.2.15, 72 h
# [29] = Cytotoxicity against human HepG2.2.15 cells assessed as cell death after 9 days by MTT assay; type: cell-based, HepG2 2.2.15; procedure, shortened: as §2
# Hepatitis B virus [30] = experiment: Antiviral activity against Hepatitis B virus infected in human HepG2.2.15 cells assessed as inhibition of HBV DNA copies per uL at 37.5 uM after 9 days by real-time fluorescence quantitative PCR analysis; type: functional; conditions: HepG2 2.2.15, 216 h
# Hepatitis B virus [31] = experiment: Antiviral activity against Hepatitis B virus infected in human HepG2.2.15 cells assessed as inhibition of HBsAg secretion at 37.5 uM after 9 days by ELISA; type: functional; conditions: HepG2 2.2.15, 216 h; procedure, shortened: as §1
IC50 (Hepatitis B virus [9]) [µM],IC50 (Hepatitis B virus [18]) [µM],Structure (SMILES),inhibition at 150 µM (Hepatitis B virus [1]) [%],inhibition at 75 µM (Hepatitis B virus [2]) [%],inhibition at 37.5 µM (Hepatitis B virus [3]) [%],viability at 300 µM (Hepatitis B virus [4]) [%],inhibition at 75 µM (Hepatitis B virus [5]) [%],inhibition at 150 µM (Hepatitis B virus [6]) [%],inhibition at 75 µM (Hepatitis B virus [7]) [%],inhibition at 37.5 µM (Hepatitis B virus [8]) [%],inhibition at 75 µM (Hepatitis B virus [10]) [%],inhibition at 75 µM (Hepatitis B virus [11]) [%],inhibition at 300 µM (Hepatitis B virus [12]) [%],inhibition at 300 µM (Hepatitis B virus [13]) [%],inhibition at 75 µM (Hepatitis B virus [14]) [%],inhibition at 150 µM (Hepatitis B virus [15]) [%],inhibition at 300 µM (Hepatitis B virus [16]) [%],inhibition at 150 µM (Hepatitis B virus [17]) [%],inhibition at 37.5 µM (Hepatitis B virus [19]) [%],inhibition at 300 µM (Hepatitis B virus [20]) [%],also measured
23.4,6.2,O=C(/C=C/c1ccc2c(c1)OCO2)O/N=C/c1ccccn1,61.6,47.6,55.4,35.1,78.4,77.6,89.8,66.5,67.3,68.7,93,75.8,58,55.9,96.4,95.9,38.1,88.7,inhibition at 150 µM (Hepatitis B virus [21]): 80.5%; inhibition at 300 µM (Hepatitis B virus [22]): 85.1%; inhibition at 75 µM (Hepatitis B virus [23]): 47.5%; inhibition at 37.5 µM (Hepatitis B virus [24]): 30.4%; viability at 37.5 µM (Hepatitis B virus [25]): 79.3%; viability at 150 µM (Hepatitis B virus [26]): 53.8%; IC50 (Hepatitis B virus [27]): 14.2 µM; inhibition at 150 µM (Hepatitis B virus [28]): 45.8%; CC50 at 216 h [29]: 253 µM; inhibition at 37.5 µM (Hepatitis B virus [30]): 58.4%; inhibition at 37.5 µM (Hepatitis B virus [31]): 70.7%
95,72.9,COc1cc(/C=C/C(=O)O/N=C/c2ccccn2)cc2c1OCO2,44.8,39.2,25.3,67.2,65.8,63.5,57.3,22.7,43.9,47.3,81.3,58.5,27.2,45.5,82.6,65.3,26.9,76.6,inhibition at 150 µM (Hepatitis B virus [21]): 59.6%; inhibition at 300 µM (Hepatitis B virus [22]): 75.4%; inhibition at 75 µM (Hepatitis B virus [23]): 27.3%; inhibition at 37.5 µM (Hepatitis B virus [24]): 21.6%; viability at 37.5 µM (Hepatitis B virus [25]): 101%; viability at 150 µM (Hepatitis B virus [26]): 82.8%; IC50 (Hepatitis B virus [27]): 62.8 µM; inhibition at 150 µM (Hepatitis B virus [28]): 34.9%; CC50 at 216 h [29]: 645 µM; inhibition at 37.5 µM (Hepatitis B virus [30]): 36.7%; inhibition at 37.5 µM (Hepatitis B virus [31]): 30.4%
